The results in this text go back to ChEMBL document CHEMBL4825692, “Benzofuranyl-2-imidazoles as imidazoline I2 receptor ligands for Alzheimer's disease” (Eur J Med Chem, 2021).

Data set [1] can be described thus: Displacement of [3H]clonidine from imidazoline I1 receptor high affinity site in human hypothalamic membranes measured after 30 mins by liquid scintillation counting spectrometry. It counts as cell membranes, Hypothalamus, Membrane. (In general: Displacement assays read how much labelled ligand stays bound in the presence of the test substance.)
Data set [2] in a line: Displacement of [3H]clonidine from imidazoline I1 receptor low affinity site in human hypothalamic membranes measured after 30 mins by liquid scintillation counting spectrometry. Format: cell membranes, Hypothalamus, Membrane.
Data set [3] can be described thus: Displacement of [3H]2-BFI from imidazoline I2 receptor in post-mortem human brain frontal cortex membrane one site model measured after 45 mins by liquid scintillation counting spectrometry.
Another data set has as its system HCT-116. The data set can be described thus: Cytotoxicity against human HCT-116 cells at 100 uM by real time IncuCyte proliferation assay. Particulars: hct-116, 100 µM. Format: cell-based. The method, boiled down:
(§1)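 Adherent lines (LN-229, Capan-1, HCT-116, NCI-H460) seeded at 500–1500 cells/well and treated after overnight attachment. Suspension lines (HL-60, K-562, Z-138, DND-41) seeded at 2500–5500 cells/well directly with compound. Highest concentration 100 μM; proliferation tracked by real-time IncuCyte imaging over 72 h at 37 °C.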

Another data set concerns Z-138. The data set can be described thus: Cytotoxicity against human Z138 cells at 100 uM by real time IncuCyte proliferation assay. It counts as cell-based. Particulars: z-138, 100 µM. In outline: as §1
The nature of data set [4]: Displacement of [3H]2-BFI from imidazoline I2 receptor high affinity site in post-mortem human brain frontal cortex membrane two site model measured after 45 mins by liquid scintillation counting spectrometry.
Data set [5] is described as follows: Permeability of compound by PAMPA-BBB assay. Format: ADME. In general terms: PAMPA measures passive passage across an artificial lipid membrane.
The species named for data set [6] is Homo sapiens. The experiment in a line: Selectivity index, ratio of pKi for displacement of [3H]2-BFI from imidazoline I2 receptor in post-mortem human brain frontal cortex membrane to pKi for displacement of [3H]-RX821002 from adrenergic alpha 2 receptor in post-mortem human brain frontal cortex membrane. It counts as cell membranes.
The next data set relates to HL-60. The data set can be described thus: Cytotoxicity against human HL-60 cells at 100 uM by real time IncuCyte proliferation assay. Particulars: hl-60, 100 µM. Format: cell-based. In outline: as §1
Data set [7] is described as follows: Displacement of [3H]2-BFI from imidazoline I2 receptor low affinity site in post-mortem human brain frontal cortex membrane two site model measured after 45 mins by liquid scintillation counting spectrometry.
The subject of another data set is K562. The experiment in a line: Cytotoxicity against human K562 cells at 100 uM by real time IncuCyte proliferation assay. Particulars: k562, 100 µM. Format: cell-based. The method, boiled down: as §1
The target of data set [8] is T1, Adrenergic receptor alpha-2 (Homo sapiens, UniProt P08913+P18825+P18089).
T1 sequence (P08913 whole entry): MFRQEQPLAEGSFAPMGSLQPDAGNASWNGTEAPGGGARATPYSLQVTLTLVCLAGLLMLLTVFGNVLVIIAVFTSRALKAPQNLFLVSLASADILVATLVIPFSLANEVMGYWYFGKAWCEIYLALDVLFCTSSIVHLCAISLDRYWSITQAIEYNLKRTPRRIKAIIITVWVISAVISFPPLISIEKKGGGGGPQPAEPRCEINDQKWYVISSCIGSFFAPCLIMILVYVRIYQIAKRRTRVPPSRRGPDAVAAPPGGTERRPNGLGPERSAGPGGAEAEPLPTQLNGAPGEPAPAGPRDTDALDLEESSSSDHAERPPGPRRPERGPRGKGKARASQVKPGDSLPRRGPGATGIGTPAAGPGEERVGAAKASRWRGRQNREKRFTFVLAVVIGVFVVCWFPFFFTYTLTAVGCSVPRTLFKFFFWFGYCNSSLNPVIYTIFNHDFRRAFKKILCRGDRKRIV
T1 sequence (P18825 whole entry): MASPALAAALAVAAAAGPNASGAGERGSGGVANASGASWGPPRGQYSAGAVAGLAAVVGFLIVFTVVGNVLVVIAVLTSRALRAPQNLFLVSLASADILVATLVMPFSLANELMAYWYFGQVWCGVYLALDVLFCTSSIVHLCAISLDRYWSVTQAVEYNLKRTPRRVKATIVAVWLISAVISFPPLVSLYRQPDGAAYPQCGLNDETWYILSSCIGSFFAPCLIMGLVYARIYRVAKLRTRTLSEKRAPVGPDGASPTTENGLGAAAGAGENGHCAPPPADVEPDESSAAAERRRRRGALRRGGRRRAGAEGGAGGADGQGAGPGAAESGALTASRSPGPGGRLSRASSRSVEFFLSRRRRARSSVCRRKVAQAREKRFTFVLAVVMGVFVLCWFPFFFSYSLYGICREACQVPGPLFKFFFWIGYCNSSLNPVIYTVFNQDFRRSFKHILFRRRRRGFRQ
T1 sequence (P18089 whole entry): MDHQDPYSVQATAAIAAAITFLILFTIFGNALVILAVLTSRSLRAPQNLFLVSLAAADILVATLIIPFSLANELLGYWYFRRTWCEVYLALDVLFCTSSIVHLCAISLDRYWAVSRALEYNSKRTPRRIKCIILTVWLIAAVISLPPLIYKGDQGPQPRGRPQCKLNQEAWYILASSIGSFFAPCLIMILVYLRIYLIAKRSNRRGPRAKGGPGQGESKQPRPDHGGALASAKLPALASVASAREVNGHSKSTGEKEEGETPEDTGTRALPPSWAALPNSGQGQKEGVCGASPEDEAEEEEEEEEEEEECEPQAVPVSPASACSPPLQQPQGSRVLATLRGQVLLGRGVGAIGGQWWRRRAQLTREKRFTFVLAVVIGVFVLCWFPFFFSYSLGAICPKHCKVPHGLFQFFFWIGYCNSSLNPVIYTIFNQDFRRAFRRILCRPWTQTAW
The data set can be described thus: Displacement of [3H]-RX821002 from adrenergic alpha 2 receptor in post-mortem human brain frontal cortex membrane measured after 30 mins by liquid scintillation counting spectrometry. Format: cell membranes.

Data set [9] is filed under the species Homo sapiens. The experiment in a line: Displacement of [3H]2-BFI from imidazoline I2 receptor in post-mortem human brain frontal cortex membrane assessed as occupancy at high affinity site measured after 45 mins by liquid scintillation counting spectrometry.
Another data set concerns CAPAN-1. The data set can be described thus: Cytotoxicity against human CAPAN-1 cells at 100 uM by real time IncuCyte proliferation assay. Format: cell-based. Particulars: capan-1, 100 µM. In outline: as §1
Data set [10] is described as follows: Cytotoxicity against human DND41 cells at 100 uM by real time IncuCyte proliferation assay. It counts as cell-based. To be noted: dnd41, 100 µM. The method, boiled down:
as §1

A further data set has as its system NCI-H460. The data set can be described thus: Cytotoxicity against human NCI-H460 cells at 100 uM by real time IncuCyte proliferation assay. Particulars: nci-h460, 100 µM. It counts as cell-based. In outline:
as §1

In the next data set the test system is LN-229. The data set can be described thus: Cytotoxicity against human LN-229 cells at 100 uM by real time IncuCyte proliferation assay. It counts as cell-based. To be noted: ln-229, 100 µM. In outline:
as §1

`COc1nc(C)nc(Cl)c1NC1=NCCN1` [MOXONIDINE]: the Ki in data set [1] came out at 0.0002 µM; in data set [2], 12 µM.

As for `Brc1ccc2oc(-c3ncc[nH]3)cc2c1.Cl`, the pKi in data set [3] turned out to be 6.28; in data set [4] it was 8.63; in data set [7] it was 5.85; in data set [8], 4.92. Besides, the Activity entry with HCT-116 is “Non-Toxic”; with Z-138, “Non-Toxic”; in the data set with HL-60, “Non-Toxic”; with K562, “Non-Toxic”; in the data set listed under Homo sapiens [9], 20%; with CAPAN-1 it was “Non-Toxic”. In addition, the Activity entry (in [10]; with NCI-H460; with LN-229) was “Non-Toxic” each time. Also, in data set [5], the Papp was determined as 20.3 ×10⁻⁶ cm/s. Moreover, the Selectivity Index in the data set listed under Homo sapiens [6] is 23.

`Cl.Oc1ccc2oc(-c3ncc[nH]3)cc2c1`: the pKi in data set [3] is reported as 4.87; in [4] it was 9.57; in data set [7], 4.6; in [8], 3.84. Besides, the Activity entry was “Non-Toxic” with HCT-116; “Non-Toxic” in the data set with Z-138; “Non-Toxic” in the data set on HL-60; “Non-Toxic” in the data set on K562; 29% in the data set filed under Homo sapiens [9]; “Non-Toxic” with CAPAN-1. In addition, the Activity entry (in data set [10]; with NCI-H460; in the data set with LN-229) was “Non-Toxic” throughout. In [5], the Papp was found to be 0.32 ×10⁻⁶ cm/s. Further, the Selectivity Index in the data set filed under Homo sapiens [6] is 11.

A word on the Ki: it is a measure of affinity in units of concentration, obtained from inhibition or displacement. Higher therefore signals a looser hold on the target. Usually pKi stands for the Ki on a negative log10 scale, so that one unit is a factor of ten. A lower pKi goes with a large Ki. For orientation: Papp means a coefficient for how fast a substance crosses the barrier.
